Positions count from the first letter of the chain named. Counter-ions that a name gives are not always drawn.
How the values were obtained:
DENV 2 [1] = assay: microbe, parasite or virus in culture; type: cell-based; details: for EC50: Dengue virus, BHK-21, 48 h, read-out: EC50 (BHK-21 μM); for SI (CC50/EC50): selective index, BHK-21 CC50 / BHK-21 EC50
DENV 2 [2] = assay: Antiviral assay on Huh 7 cells; type: cell-based; details: Dengue virus, Huh-7, 48 h, read-out: EC50 (Huh 7 μM)
In short: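 Huh 7 cells were seeded at 4×10^4/well and grown overnight at 37 °C, 5% CO₂. Test compound was serially diluted threefold from 50 µM in DMEM with 2% FBS and added to cells for 1 h. DENV 2 was added at MOI 1 for 1 h, then the inoculum was removed, cells washed with PBS, and compound re-added. After two days, supernatant viral RNA was quantified by one-step SYBR RT-qPCR against an NS5A standard curve.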

NS2B-NS3pro = molecular target: T1, NS2B-NS3pro (Dengue virus type 2, UniProt P29990, M1488V); type: binding, DENV 2; details: SPR
T1 sequence (P29990 with tags, fused parts or gaps T1441G/I1442G/L1443G/I1444G/R1445S/T1446G/DEL1448-1473/Q1474G/R1475G/M1488V): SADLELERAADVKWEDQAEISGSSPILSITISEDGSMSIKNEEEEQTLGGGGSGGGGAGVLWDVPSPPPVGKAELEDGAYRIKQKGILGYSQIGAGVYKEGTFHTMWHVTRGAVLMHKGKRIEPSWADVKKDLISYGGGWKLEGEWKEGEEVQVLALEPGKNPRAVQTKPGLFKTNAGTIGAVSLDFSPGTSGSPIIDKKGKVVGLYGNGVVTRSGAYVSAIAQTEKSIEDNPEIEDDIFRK

DENV 2 [3] = assay: DENV 2 challenge of AG129 mice; type: in vivo; details: for viral copy numbers in the spleen and liver: i.g., two days post infection, Fig. 2F
Pharmacokinetics in rats = type: in vivo, Sprague-Dawley rats; details: SD rats, i.v. as a reference
In short: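 Male Sprague-Dawley rats (180–220 g), three per group, were fasted overnight. Test compound was dosed i.g. at 20 mg/kg as a suspension in 0.4% sodium carboxymethylcellulose, or i.p. dissolved by sonication in 10% DMSO/40% PEG 300/5% Tween 80/45% saline. Jugular plasma was sampled repeatedly up to 36 h. Samples were mixed with diclofenac sodium, precipitated with acetonitrile, and analysed by LC-MS/MS. Parameters were derived by non-compartmental analysis.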

DENV 2 [4] = assay: Time-of-addition assay; type: cell-based; details: BHK-21 cells
In short: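 The assay used BHK-21 cells seeded overnight. In the treatment-mode arms, cells were infected at MOI 0.1 for 0–1 h, with compound applied as virus pretreatment for 1 h, cell pretreatment (–1–0 h), post-infection (1–46 h) or full-time (–1–46 h). In the addition-time arms, infection was at MOI 1 for 1 h, with compound added at 0–36 h. Readout at 48 h was supernatant RT-qPCR and IFA, with DMSO and ribavirin as controls.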

ZIKV NS2B-NS3pro = molecular target: T2, ZIKV NS2B-NS3pro (Zika virus, UniProt Q32ZE1); assay: FRET assay on ZIKV NS2B-NS3pro; type: biochemical
T2 sequence (Q32ZE1 with tags, fused parts or gaps DEL1464-1489/Y1490G/V1491G/Y1492G/V1493G/K1494S/T1495G/K1497G/R1498G): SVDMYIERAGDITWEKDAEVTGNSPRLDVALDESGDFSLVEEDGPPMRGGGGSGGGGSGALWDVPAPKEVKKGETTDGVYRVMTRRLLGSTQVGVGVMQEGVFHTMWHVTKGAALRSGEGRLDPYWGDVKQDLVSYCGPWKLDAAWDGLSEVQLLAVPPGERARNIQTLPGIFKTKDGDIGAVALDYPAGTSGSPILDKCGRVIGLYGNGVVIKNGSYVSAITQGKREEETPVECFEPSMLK

DENV 2 NS2B-NS3pro = molecular target: T3, DENV 2 NS2B-NS3pro (Dengue virus type 2, UniProt P29990); assay: Enzyme kinetic analysis; type: biochemical
T3 sequence (P29990 with tags, fused parts or gaps T1441G/I1442G/L1443G/I1444G/R1445S/T1446G/DEL1448-1473/Q1474G/R1475G): T1 sequence (P29990 with tags, fused parts or gaps T1441G/I1442G/L1443G/I1444G/R1445S/T1446G/DEL1448-1473/Q1474G/R1475G/M1488V) with V70M

Water solubility = type: physicochemical

Structure (SMILES)	EC50 (DENV 2 [1]) [nM]	SI (CC50/EC50) (DENV 2 [1])	EC50 (DENV 2 [2]) [nM]	viral copy numbers in the spleen and liver (DENV 2 [3])	other results
CCOC(=O)c1ccc(C#Cc2ccc3c(c2)C(C)(C)CCS3)nc1 [AGN190168]	10900	24.15	107	–	–
NC(=NCc1ccccc1)NC(=O)c1nc(Cl)c(N)nc1N [Benzamil hydrochloride]	368	120.85	2620	–	SI (CC50/EC50) (DENV 2 [1]; listed as benzamil hydrochloride): greater than 100; binding affinity on NS2B-NS3pro (NS2B-NS3pro): almost no binding affinity
CC1=NN(c2ccc(C)c(C)c2)C(=O)/C1=N\Nc1cccc(-c2cccc(C(=O)O)c2)c1O [Eltrombopag]	316	–	1460	significantly reduced	viral copy numbers in the liver, spleen, and kidney (DENV 2 [3]; 10 or 20 mg/kg, i.g. or i.p., two days post challenge, Fig. 3C): reduced the viral copy numbers in the liver, spleen, and kidney in a dose-dependent manner; decrease of viral loads in spleen (DENV 2 [3]; DENV 2 at 10^7 TCID50): more than 1 log; expression of TNF-α and IL-6 in the blood (DENV 2 [3]; RT-qPCR, Fig. 3D): inhibited the expression of TNF-α and IL-6; inhibitory effect on viral copies by delivery route (DENV 2 [3]; i.p. compared with i.g., Fig. 3C): stronger inhibitory effect when delivered via i.p.; pharmacokinetics i.p. compared with i.g. (Pharmacokinetics in rats): better absorption, distribution, and clearance; inhibition on addition at 36 h or later (DENV 2 [4]; MOI = 1, RT-qPCR at 48 h): reduced inhibition; time of addition following DENV 2 infection with effective inhibition (DENV 2 [4]; MOI = 1, RT-qPCR at 48 h): ≤ 24 h; inhibition when added at the post-infection stage versus full-time treatment (DENV 2 [4]; RT-qPCR at 48 h): comparable inhibition; effect on the viruses and cells themselves (pretreatment modes) (DENV 2 [4]; pretreatment of virus or of cell): negligible effect; IC50 (ZIKV NS2B-NS3pro): 29800 nM; reversibility of binding to DENV2 NS2B-NS3pro (DENV 2 NS2B-NS3pro; varying NS2B-NS3pro, fixed substrate 20 μM, eltrombopag 0, 10 and 20 μM): reversibly binds; mode of inhibition with respect to substrate (DENV 2 NS2B-NS3pro; varying substrate, NS2B-NS3pro 300 nM, Vmax changes, Km unchanged): substrate-non-competitive manner; water solubility (Water solubility): poorly water-soluble
Cc1cc(-c2ccc(/N=N/c3ccc4c(S(=O)(=O)O)cc(S(=O)(=O)O)c(N)c4c3O)c(C)c2)ccc1/N=N/c1ccc2c(S(=O)(=O)O)cc(S(=O)(=O)O)c(N)c2c1O [Evans Blue]	4850	49.98	337	–	–
COC(=O)N[C@H](C(=O)N1CC2(CC2)C[C@H]1c1nc(-c2ccc3c(c2)C(F)(F)c2cc(-c4ccc5[nH]c([C@@H]6[C@H]7CC[C@H](C7)N6C(=O)[C@@H](NC(=O)OC)C(C)C)nc5c4)ccc2-3)c[nH]1)C(C)C [GS-5885]	3320	–	529	no effect	–
COC(=O)N[C@H](C(=O)N1CCC[C@H]1c1nc(-c2ccc3c(c2)O[C@@H](c2ccccc2)n2c-3cc3cc(-c4c[nH]c([C@@H]5CCCN5C(=O)[C@@H](NC(=O)OC)C(C)C)n4)ccc32)c[nH]1)C(C)C [MK-8742]	45.9	–	161	no effect	–
C#CCC(Cc1cnc2nc(N)nc(N)c2n1)c1ccc(C(=O)N[C@@H](CCC(=O)O)C(=O)O)cc1 (stereo partly drawn) [Pralatrexate]	< 7.6	>13684.21	< 70	–	SI (CC50/EC50) (DENV 2 [1]; listed as pralatrexate): greater than 100; binding affinity on NS2B-NS3pro (NS2B-NS3pro): almost no binding affinity
NC(=O)c1ncn([C@@H]2O[C@H](CO)[C@@H](O)[C@H]2O)n1 [Ribavirin]	–	–	–	–	time of addition following DENV 2 infection with effective inhibition (DENV 2 [4]; MOI = 1, RT-qPCR at 48 h): ≤ 12 h

Source: PMC12282411 (Virologica Sinica, 2025)
